Source: ChEMBL document CHEMBL1133479 (J Med Chem, 2000)

How the values were obtained:
[1] = target: Melatonin receptor type 1A (Homo sapiens, UniProt P48039); test: Binding affinity for human melatonin receptor type 1A, expressed in HEK293 cells (2-[125I]iodomelatonin is used as radioligand); format: cell-based
[2] = Melanophore aggregation of the dermal melanocytes of Xenopus laevis tadpoles with regard to melatonin (=1); format: functional
[3] = Melanophore aggregation of the dermal melanocytes of Xenopus laevis tadpoles; format: functional
[4] = target: T1, Melatonin receptor type 1B (Homo sapiens, UniProt P49286); test: Binding affinity for melatonin receptor type 1B, expressed in HEK293 cells (2-[125I]iodomelatonin is used as radioligand); format: cell-based
T1 sequence (P49286 whole entry): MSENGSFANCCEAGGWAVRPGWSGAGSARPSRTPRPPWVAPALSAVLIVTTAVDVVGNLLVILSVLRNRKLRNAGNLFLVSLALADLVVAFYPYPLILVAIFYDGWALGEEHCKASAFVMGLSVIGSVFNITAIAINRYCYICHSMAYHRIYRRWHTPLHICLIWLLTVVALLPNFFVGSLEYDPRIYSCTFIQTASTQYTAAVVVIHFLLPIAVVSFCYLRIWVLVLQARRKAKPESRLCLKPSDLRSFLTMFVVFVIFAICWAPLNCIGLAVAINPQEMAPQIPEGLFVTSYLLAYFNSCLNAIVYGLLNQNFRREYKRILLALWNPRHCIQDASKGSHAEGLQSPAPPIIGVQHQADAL

Melatonin receptor = Melatonin receptor (Gallus gallus, UniProt P49288+P51050+P49285); test: Binding affinity is evaluated for chicken brain melatonin receptor using 2-[125I]iodomelatonin as radioligand
[5] = Percentage of maximum effect observed with regard to that of melatonin (100%); format: functional
Outline: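 Tadpole skin-lightening assay (melanophore index, 5 concentrations, 15 min exposure).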

[6] = compound is evaluated for melanophore aggregation of the dermal melanocytes of Xenopus laevis tadpoles with regard to melatonin (=1); format: functional

Sequence of Melatonin receptor type 1A (P48039 whole entry): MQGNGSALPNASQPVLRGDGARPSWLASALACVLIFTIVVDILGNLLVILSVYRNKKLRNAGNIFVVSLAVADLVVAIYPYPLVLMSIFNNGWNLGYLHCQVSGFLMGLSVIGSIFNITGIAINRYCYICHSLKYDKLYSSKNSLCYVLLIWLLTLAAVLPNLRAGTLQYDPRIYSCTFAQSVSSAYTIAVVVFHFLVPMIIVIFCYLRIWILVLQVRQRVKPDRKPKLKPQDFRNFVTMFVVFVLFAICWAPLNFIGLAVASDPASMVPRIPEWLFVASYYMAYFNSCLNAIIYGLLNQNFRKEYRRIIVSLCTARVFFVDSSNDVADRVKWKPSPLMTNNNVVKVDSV

| Compound | Ki [1] [nM] | Potency [2] | EC50 [3] [nM] | Ki [4] [nM] | Ki (Melatonin receptor) [nM] | Effect [5] [%] | Potency [6] |
| --- | --- | --- | --- | --- | --- | --- | --- |
| COc1ccc2cccc3c2c1C(CNC(C)=O)C3 (configuration not stated) | 0.12 | 1.33 | 5.08 | 0.12 | 2.95 |  |  |
| COc1ccc2ccc(OC)c3c2c1CCC3CCNC(C)=O (configuration not stated) | 0.2 | 2.5 | 2.65 | 0.55 | 3.6 |  |  |
| CCCC(=O)NCCC1CCc2c(OC)ccc3cccc1c23 (configuration not stated) |  |  |  |  | 28.1 |  |  |
| COc1ccc2cccc3c2c1C(CNC(C)=O)CC3 (configuration not stated) | 0.01 | 67.9 | 0.1 | 0.094 | 0.04 |  |  |
| CCCC(=O)NCC1Cc2cccc3cccc1c23 (configuration not stated) | 0.79 |  | 26 | 0.093 | 4.3 | < 50 |  |
| CC(=O)NCC1CCc2cccc3cccc1c23 (configuration not stated) | 1.2 |  |  | 0.22 | 5.5 |  |  |
| COc1ccc2cccc3c2c1CCC3CCNC(C)=O (configuration not stated) | 8.9 |  | > 1000 | 11.8 | 145 | 50 |  |
| CCCC(=O)NCC1CCc2cccc3cccc1c23 (configuration not stated) |  |  |  | 0.18 | 3.2 |  |  |
| COc1ccc2cccc3c2c1C(CCNC(C)=O)CC3 (configuration not stated) | 0.1 | 0.007 | 428 | 0.39 | 24.4 |  |  |
| CC(=O)NCC1Cc2cccc3cccc1c23 (configuration not stated) | 4.24 |  | > 1000 | 0.51 | 36.1 | < 50 |  |
| CCCC(=O)NCCC1Cc2cccc3cccc1c23 (configuration not stated) | 6.41 |  |  | 1.86 | 73.7 |  |  |
| CCCC(=O)NCC1Cc2cccc3ccc(OC)c1c23 (single isomer, unassigned; (-)) | 0.03 |  |  | 0.034 | 0.15 |  |  |
| CCC(=O)NCCC1Cc2cccc3ccc(OC)c1c23 (configuration not stated) | 0.22 |  |  | 0.24 | 4.75 |  |  |
| CCCC(=O)NCC1Cc2cccc3ccc(OC)c1c23 (single isomer, unassigned; (+)) | 3.9 |  |  | 7.4 | 4.3 |  |  |
| CCCC(=O)NCC1CCc2c(OC)ccc3ccc(OC)c1c23 (stereo in doubt; 15c) | 0.016 | 1697 | 0.004 | 0.1 | 0.07 |  |  |
| CCCC(=O)NCC1CCc2c(OC)ccc3cccc1c23 (single isomer, unassigned; (-)) | 0.11 |  |  | 0.068 | 0.8 |  |  |
| CCCC(=O)NCCC1CCc2c(OC)ccc3ccc(OC)c1c23 (configuration not stated) | 0.057 | 37.7 | 0.18 | 0.19 | 0.14 |  |  |
| CCCC(=O)NCC1Cc2cccc3ccc(OC)c1c23 (stereo in doubt; 20c) | 0.37 | 14.7 | 0.46 | 0.35 | 0.16 |  |  |
| CCCC(=O)NCCC1Cc2cccc3ccc(OC)c1c23 (configuration not stated) | 0.37 |  |  | 0.34 | 2.4 |  |  |
| COc1ccc2cccc3c2c1C(CCNC(=O)C1CC1)C3 (configuration not stated) | 10 |  |  | 41.8 | 97.1 |  |  |
| CCC(=O)NCCC1Cc2cccc3cccc1c23 (configuration not stated) | 4.34 |  |  | 1.86 | 101.8 |  |  |
| COc1ccc2cccc(CCNC(C)=O)c2c1 [AGOMELATINE] |  | 0.8 | 0.53 |  |  |  |  |
| COc1ccc2ccc(OC)c3c2c1CCC3CNC(C)=O (configuration not stated) | 0.015 | 271.6 | 0.025 | 0.145 | 0.054 |  |  |

| Compound | Ki [1] [nM] | Potency [2] | EC50 [3] [nM] | Ki [4] [nM] | Ki (Melatonin receptor) [nM] | Effect [5] [%] | Potency [6] |
| --- | --- | --- | --- | --- | --- | --- | --- |
| COc1ccc2ccc(OC)c3c2c1CCC3CCNC(=O)C1CC1 (configuration not stated) | 0.66 |  |  | 1.59 | 11.2 |  |  |
| COc1ccc2cccc3c2c1C(CCNC(C)=O)C3 (configuration not stated) | 0.41 |  | > 1000 | 0.59 | 2.7 | 50 |  |
| CCC(=O)NCC1Cc2cccc3cccc1c23 (configuration not stated) | 2.65 |  |  | 0.22 | 14.3 |  |  |
| O=C(NCC1Cc2cccc3cccc1c23)C1CC1 (configuration not stated) | 1.06 |  |  | 0.57 | 40.5 |  |  |
| CCC(=O)NCCC1CCc2c(OC)ccc3ccc(OC)c1c23 (configuration not stated) | 0.07 |  |  | 0.55 | 0.8 |  |  |
| COc1ccc2cccc3c2c1CCC3CNC(=O)C1CC1 (configuration not stated) | 0.95 |  |  | 0.79 | 4.6 |  |  |
| CCCC(=O)NCC1CCc2c(OC)ccc3cccc1c23 (stereo in doubt; 13c) | 0.45 |  | 1.61 | 0.11 | 0.36 |  | 13.3 |
| CCCC(=O)NCC1CCc2c(OC)ccc3ccc(OC)c1c23 (single isomer, unassigned; (-)) |  |  |  |  | 0.034 |  |  |
| COc1ccc2cccc3c2c1C(CNC(=O)C1CC1)C3 (configuration not stated) | 1.32 |  |  | 0.31 | 3.8 |  |  |
| O=C(NCCC1Cc2cccc3cccc1c23)C1CC1 (configuration not stated) | 6.48 |  |  | 16.2 | 399 |  |  |
| CCCC(=O)NCC1CCc2cccc3ccc(OC)c1c23 (configuration not stated) | 0.008 | 84.8 | 0.08 | 0.069 | 0.02 |  |  |
| CCC(=O)NCC1CCc2c(OC)ccc3cccc1c23 (configuration not stated) | 0.19 |  |  | 0.13 | 0.7 |  |  |
| CCCC(=O)NCC1CCc2c(OC)ccc3ccc(OC)c1c23 (single isomer, unassigned; (+)) |  |  |  |  | 0.31 |  |  |
| CC(=O)NCCC1Cc2cccc3cccc1c23 (configuration not stated) | 6.5 |  | > 1000 | 3.83 | 123.3 | < 50 |  |
| CCCC(=O)NCC1CCc2c(OC)ccc3cccc1c23 (stereo in doubt; 13c (+)) | 2.9 |  |  | 4.07 | 21.7 |  |  |
| COc1ccc2cccc3c2c1CCC3CCNC(=O)C1CC1 (configuration not stated) | 1.89 |  |  | 13.2 | 43.4 |  |  |
| CCC(=O)NCCC1CCc2c(OC)ccc3cccc1c23 (configuration not stated) | 2.08 |  |  | 4.03 | 31.7 |  |  |
| COc1ccc2ccc(OC)c3c2c1CCC3CNC(=O)C1CC1 (configuration not stated) | 0.026 |  |  | 0.26 | 0.13 |  |  |
| COc1ccc2cccc3c2c1CCC3CNC(C)=O (configuration not stated) | 0.8 | 0.11 | 57.8 | 0.41 | 0.9 |  |  |
| CCC(=O)NCC1Cc2cccc3ccc(OC)c1c23 (configuration not stated) | 0.1 |  |  | 0.085 | 0.9 |  |  |
| CCC(=O)NCC1CCc2c(OC)ccc3ccc(OC)c1c23 (configuration not stated) | 0.012 |  |  | 0.153 | 0.011 |  |  |
| CCCC(=O)NCCC1CCc2cccc3ccc(OC)c1c23 (configuration not stated) |  |  |  |  | 0.43 |  |  |
